Laboratory results published in ChEMBL document CHEMBL5653631, “A Potent and Selective ULK1 Inhibitor Suppresses Autophagy and Sensitizes Cancer Cells to Nutrient Stress” (iScience, 2018).

Legend:
[1] = target: T1, SNF-related serine/threonine-protein kinase (Homo sapiens) (UniProt Q9NRH2); experiment: Inhibition of human recombinant SNRK at 500 nM related to control ULK1
T1 sequence (whole entry): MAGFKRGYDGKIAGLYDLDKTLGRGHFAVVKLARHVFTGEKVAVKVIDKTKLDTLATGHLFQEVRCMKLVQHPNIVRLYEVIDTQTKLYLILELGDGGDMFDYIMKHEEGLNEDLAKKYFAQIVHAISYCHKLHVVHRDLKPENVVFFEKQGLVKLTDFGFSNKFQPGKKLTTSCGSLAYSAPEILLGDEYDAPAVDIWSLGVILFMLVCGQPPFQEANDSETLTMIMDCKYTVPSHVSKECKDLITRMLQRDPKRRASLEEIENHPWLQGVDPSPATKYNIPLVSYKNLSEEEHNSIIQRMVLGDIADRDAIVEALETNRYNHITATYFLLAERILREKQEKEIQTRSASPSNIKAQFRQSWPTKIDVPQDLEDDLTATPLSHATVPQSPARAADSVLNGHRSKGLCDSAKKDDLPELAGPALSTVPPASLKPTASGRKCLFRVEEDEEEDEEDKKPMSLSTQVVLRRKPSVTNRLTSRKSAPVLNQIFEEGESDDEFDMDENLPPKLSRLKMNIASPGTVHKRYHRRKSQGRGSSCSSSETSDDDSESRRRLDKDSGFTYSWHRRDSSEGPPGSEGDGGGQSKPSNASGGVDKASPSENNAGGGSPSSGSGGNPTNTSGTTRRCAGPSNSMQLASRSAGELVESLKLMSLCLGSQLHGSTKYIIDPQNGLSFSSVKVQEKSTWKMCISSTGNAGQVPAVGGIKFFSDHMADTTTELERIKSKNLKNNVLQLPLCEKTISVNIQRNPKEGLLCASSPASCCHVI

[2] = target: Tyrosine-protein kinase Yes (Homo sapiens) (UniProt P07947); experiment: Inhibition of human recombinant YES at 500 nM in presence of ATP by radiometric assay relative to control
Tyrosine-protein kinase Yes (Homo sapiens), sequence (P07947 2-543 limits assumed): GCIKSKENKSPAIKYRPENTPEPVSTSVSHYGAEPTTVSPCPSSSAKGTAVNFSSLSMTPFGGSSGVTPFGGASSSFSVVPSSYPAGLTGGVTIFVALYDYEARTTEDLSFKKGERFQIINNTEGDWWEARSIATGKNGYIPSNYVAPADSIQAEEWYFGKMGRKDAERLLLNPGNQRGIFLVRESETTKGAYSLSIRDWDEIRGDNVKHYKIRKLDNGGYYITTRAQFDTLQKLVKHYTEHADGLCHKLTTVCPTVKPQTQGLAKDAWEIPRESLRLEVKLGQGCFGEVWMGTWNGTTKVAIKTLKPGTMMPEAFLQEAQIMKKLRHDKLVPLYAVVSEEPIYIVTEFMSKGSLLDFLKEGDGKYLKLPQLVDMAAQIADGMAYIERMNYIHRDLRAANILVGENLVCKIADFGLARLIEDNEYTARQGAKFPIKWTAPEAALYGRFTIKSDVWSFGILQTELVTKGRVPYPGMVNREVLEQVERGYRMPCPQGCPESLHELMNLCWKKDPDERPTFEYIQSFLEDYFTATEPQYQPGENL

[3] = target: Tyrosine-protein kinase ABL2 (Homo sapiens) (UniProt P42684); experiment: Inhibition of human recombinant ABL2 at 500 nM related to control ULK1
[4] = target: Cyclin-dependent kinase 1 (Homo sapiens) (UniProt P06493); experiment: Inhibition of human recombinant CDC2 at 500 nM related to control ULK1
Cyclin-dependent kinase 1 (Homo sapiens), sequence (P06493 whole entry, looked up): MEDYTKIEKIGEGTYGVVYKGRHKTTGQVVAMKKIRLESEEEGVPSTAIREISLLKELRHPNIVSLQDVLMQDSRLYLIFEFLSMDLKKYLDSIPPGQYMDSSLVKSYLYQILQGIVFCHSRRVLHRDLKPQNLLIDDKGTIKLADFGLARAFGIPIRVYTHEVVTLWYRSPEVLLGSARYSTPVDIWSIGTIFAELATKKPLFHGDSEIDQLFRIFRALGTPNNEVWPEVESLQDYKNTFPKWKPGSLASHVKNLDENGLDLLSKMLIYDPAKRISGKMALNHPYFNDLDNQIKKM

[5] = target: Protein-tyrosine kinase 6 (Homo sapiens) (UniProt Q13882); experiment: Inhibition of human recombinant BRK at 500 nM related to control ULK1
Protein-tyrosine kinase 6 (Homo sapiens), sequence (Q13882 whole entry, looked up): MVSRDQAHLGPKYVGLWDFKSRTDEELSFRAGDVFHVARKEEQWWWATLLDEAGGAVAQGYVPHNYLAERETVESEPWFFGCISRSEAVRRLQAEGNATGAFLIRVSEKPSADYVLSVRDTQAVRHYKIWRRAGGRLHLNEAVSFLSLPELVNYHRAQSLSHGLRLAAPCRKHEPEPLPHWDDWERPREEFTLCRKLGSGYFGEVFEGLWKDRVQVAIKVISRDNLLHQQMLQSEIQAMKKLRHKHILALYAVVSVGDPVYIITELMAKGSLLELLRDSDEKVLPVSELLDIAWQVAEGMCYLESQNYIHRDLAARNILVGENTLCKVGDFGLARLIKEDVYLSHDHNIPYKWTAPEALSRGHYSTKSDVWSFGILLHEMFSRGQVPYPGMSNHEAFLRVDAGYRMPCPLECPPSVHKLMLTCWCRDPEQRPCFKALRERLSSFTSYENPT

[6] = target: Mitogen-activated protein kinase 14 (Homo sapiens) (UniProt Q16539); experiment: Inhibition of human recombinant p38alpha at 15 nM related to control ULK1
Mitogen-activated protein kinase 14 (Homo sapiens), sequence (Q16539 whole entry): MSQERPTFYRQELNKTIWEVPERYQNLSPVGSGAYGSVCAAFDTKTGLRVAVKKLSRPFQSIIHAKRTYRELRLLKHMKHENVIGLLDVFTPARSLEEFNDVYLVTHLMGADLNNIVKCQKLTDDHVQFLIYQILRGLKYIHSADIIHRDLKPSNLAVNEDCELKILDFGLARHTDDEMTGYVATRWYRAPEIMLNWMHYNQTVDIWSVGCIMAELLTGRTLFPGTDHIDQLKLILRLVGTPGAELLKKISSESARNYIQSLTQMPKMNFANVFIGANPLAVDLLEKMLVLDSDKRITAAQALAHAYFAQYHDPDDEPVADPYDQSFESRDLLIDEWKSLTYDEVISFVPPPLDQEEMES

[7] = target: 5'-AMP-activated protein kinase catalytic subunit alpha-2 (Homo sapiens) (UniProt P54646); experiment: Inhibition of human recombinant AMPKa2 at 15 nM in presence of ATP by radiometric assay relative to control
5'-AMP-activated protein kinase catalytic subunit alpha-2 (Homo sapiens), sequence (P54646 whole entry, looked up): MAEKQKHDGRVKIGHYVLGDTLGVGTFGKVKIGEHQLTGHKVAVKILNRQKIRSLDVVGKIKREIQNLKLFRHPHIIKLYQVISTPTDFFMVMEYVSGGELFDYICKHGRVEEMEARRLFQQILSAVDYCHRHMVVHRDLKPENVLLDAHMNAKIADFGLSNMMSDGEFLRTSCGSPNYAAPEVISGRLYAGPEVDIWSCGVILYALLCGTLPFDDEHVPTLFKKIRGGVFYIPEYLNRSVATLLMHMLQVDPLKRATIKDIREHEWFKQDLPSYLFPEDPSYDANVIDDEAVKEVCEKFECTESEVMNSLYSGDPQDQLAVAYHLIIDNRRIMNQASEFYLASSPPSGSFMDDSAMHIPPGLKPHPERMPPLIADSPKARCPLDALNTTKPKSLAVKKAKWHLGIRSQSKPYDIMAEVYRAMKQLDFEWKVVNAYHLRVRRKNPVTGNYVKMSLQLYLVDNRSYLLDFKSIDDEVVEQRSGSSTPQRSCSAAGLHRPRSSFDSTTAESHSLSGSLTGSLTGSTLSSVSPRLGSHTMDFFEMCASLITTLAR
Procedure, shortened: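 Panel of 327 recombinant human kinases, each assayed in vitro by radiometric activity assay in duplicate at a single inhibitor concentration per compound, chosen with reference to its ULK1 inhibition. Activity remaining was expressed as percent of vehicle control, and percent inhibition was calculated as 100 minus percent activity remaining.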

[8] = target: Interferon-induced, double-stranded RNA-activated protein kinase (Homo sapiens) (UniProt P19525); experiment: Inhibition of human recombinant PKR at 15 nM in presence of ATP by radiometric assay relative to control
Interferon-induced, double-stranded RNA-activated protein kinase (Homo sapiens), sequence (P19525 whole entry): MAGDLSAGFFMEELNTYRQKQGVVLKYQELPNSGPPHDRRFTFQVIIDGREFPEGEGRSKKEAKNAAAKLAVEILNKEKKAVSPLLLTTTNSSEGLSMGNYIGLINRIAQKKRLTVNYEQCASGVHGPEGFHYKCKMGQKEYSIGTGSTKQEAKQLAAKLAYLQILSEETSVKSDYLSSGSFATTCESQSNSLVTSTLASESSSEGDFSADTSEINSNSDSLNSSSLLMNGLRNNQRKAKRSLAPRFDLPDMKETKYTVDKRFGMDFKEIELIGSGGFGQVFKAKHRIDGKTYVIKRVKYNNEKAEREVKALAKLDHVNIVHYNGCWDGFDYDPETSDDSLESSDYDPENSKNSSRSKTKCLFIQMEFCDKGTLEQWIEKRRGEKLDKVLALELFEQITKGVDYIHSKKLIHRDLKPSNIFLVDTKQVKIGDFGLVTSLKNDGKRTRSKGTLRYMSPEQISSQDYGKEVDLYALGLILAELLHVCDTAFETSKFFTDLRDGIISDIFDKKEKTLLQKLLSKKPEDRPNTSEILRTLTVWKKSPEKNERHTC

[9] = target: T2, Serine/threonine-protein kinase STK11 (Homo sapiens) (UniProt Q15831); experiment: Inhibition of human recombinant LKB1 at 15 nM related to control ULK1
T2 sequence (whole entry): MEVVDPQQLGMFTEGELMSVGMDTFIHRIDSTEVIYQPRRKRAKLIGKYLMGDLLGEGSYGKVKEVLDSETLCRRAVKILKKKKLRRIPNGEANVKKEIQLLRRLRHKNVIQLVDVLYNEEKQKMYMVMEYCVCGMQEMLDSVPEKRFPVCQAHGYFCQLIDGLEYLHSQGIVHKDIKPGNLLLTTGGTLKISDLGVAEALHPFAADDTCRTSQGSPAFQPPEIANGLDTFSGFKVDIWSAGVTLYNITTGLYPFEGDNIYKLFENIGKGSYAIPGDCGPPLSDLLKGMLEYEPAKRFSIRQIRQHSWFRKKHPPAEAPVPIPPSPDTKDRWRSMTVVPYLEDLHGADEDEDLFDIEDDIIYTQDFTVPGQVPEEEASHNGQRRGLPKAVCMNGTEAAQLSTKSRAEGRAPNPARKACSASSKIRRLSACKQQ

[10] = target: Calcium/calmodulin-dependent protein kinase type 1 (Homo sapiens) (UniProt Q14012); experiment: Inhibition of human recombinant CaMK1a at 15 nM related to control ULK1
Calcium/calmodulin-dependent protein kinase type 1 (Homo sapiens), sequence (Q14012 whole entry, looked up): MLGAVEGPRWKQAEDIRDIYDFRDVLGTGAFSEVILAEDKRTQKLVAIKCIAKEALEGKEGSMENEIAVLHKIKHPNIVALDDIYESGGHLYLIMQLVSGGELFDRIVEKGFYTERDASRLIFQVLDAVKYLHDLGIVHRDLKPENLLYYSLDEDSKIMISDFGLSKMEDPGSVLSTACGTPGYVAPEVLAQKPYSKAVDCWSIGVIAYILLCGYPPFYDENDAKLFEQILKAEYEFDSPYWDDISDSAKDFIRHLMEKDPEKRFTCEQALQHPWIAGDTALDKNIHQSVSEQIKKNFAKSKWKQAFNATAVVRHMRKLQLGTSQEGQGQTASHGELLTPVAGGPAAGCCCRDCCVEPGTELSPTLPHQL

[11] = target: Homeodomain-interacting protein kinase 2 (Homo sapiens) (UniProt Q9H2X6); experiment: Inhibition of human recombinant HIPK2 at 15 nM in presence of ATP by radiometric assay relative to control
Homeodomain-interacting protein kinase 2 (Homo sapiens), sequence (Q9H2X6 whole entry, looked up): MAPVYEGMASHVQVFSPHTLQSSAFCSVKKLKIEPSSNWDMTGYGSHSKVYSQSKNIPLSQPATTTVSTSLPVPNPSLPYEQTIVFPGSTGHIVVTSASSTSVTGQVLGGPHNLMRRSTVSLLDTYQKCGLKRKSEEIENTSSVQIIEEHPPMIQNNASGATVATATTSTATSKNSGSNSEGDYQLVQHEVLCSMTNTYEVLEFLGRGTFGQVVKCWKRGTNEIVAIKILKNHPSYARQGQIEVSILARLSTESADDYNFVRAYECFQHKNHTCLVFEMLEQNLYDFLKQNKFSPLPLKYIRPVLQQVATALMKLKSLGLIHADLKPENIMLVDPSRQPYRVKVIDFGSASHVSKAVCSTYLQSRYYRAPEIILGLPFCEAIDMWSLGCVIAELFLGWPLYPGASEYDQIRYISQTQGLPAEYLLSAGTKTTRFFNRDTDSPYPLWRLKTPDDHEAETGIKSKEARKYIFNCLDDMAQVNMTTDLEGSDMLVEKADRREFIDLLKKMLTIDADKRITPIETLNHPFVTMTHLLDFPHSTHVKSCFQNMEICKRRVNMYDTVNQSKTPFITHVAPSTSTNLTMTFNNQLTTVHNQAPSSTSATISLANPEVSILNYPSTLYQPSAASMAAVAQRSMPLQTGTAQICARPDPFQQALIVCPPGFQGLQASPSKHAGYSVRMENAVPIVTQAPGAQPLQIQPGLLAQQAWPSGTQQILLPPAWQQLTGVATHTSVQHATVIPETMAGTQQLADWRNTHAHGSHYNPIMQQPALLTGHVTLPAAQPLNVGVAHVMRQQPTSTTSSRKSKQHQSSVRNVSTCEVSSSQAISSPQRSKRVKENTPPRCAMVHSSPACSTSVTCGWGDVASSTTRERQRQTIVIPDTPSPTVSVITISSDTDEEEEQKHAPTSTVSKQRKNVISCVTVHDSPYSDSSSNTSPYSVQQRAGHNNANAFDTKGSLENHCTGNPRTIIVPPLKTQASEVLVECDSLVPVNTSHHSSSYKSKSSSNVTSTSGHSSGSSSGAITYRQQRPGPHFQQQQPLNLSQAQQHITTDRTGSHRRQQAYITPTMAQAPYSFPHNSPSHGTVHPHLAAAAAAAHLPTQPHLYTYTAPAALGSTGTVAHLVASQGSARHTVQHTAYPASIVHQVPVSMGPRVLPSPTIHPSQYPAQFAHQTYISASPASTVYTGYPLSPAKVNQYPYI

[12] = target: Mitogen-activated protein kinase kinase kinase 9 (Homo sapiens) (UniProt P80192); experiment: Inhibition of human recombinant MLK1 at 15 nM related to control ULK1
[13] = target: Dual specificity mitogen-activated protein kinase kinase 1 (Homo sapiens) (UniProt Q02750); experiment: Inhibition of human recombinant MAP2K1 at 40 nM in presence of ATP by radiometric assay relative to control
Dual specificity mitogen-activated protein kinase kinase 1 (Homo sapiens), sequence (Q02750 whole entry): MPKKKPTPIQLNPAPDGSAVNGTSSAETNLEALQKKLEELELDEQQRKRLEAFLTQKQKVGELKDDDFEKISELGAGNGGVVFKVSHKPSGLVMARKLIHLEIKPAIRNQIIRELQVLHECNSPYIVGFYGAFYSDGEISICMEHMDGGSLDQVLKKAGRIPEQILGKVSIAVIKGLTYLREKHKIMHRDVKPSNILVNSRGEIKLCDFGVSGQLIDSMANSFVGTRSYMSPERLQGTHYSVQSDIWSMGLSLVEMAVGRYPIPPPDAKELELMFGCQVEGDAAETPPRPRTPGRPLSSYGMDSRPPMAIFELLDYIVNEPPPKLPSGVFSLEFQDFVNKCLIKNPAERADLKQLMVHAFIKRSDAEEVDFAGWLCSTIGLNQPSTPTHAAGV

[14] = target: T3, Testis-specific serine/threonine-protein kinase 3 (Homo sapiens) (UniProt Q96PN8); experiment: Inhibition of human recombinant TSSK3 at 40 nM in presence of ATP by radiometric assay relative to control
T3 sequence (whole entry): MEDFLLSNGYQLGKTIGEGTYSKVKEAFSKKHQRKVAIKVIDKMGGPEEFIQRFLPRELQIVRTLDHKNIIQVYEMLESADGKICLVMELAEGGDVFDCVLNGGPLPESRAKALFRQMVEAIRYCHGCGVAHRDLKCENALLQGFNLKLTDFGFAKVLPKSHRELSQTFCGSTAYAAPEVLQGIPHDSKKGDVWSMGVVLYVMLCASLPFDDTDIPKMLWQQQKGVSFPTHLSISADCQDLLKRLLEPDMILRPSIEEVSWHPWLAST

`CNC(=O)c1ccccc1Oc1nc(Nc2cc(OC)c(OC)c(OC)c2)ncc1Br` showed a fold change (FC) [1] of 0, an inhibition [2] of 66% and a fold change (FC) [3] of 0.28. The fold change (FC) [4] was 0.41 and the fold change (FC) [5] was 0.03.

`CC(C)[C@H](NC(=O)c1cc(-c2cnn3cc(-c4ccc(OCCN5CCCCC5)cc4)cnc23)cs1)C(F)(F)F` gave a fold change (FC) [6] of 0.06, an inhibition [7] of 83% and an inhibition [8] of 2%. The fold change (FC) [9] was 0, the fold change (FC) [10] was 0.08 and the inhibition [11] was 3%. The fold change (FC) [12] was 0.

`O=C(N[C@@H](C1CC1)C(F)(F)F)c1cc(-c2cnn3cc(-c4ccc(F)cc4)cnc23)cs1` showed an inhibition [13] of 0% and an inhibition [14] of 0%.
